High-throughput results deposited in PubChem BioAssay by Broad Institute.
This is a sample that favours compounds with a hit; in the whole collection about 3.2% have one here.
S100A4 inh HTS – inhibitors of human S100A4 binding to myosin IIA peptide; S100A4/TAMRA-MyoIIA peptide fluorescence polarization; inhibition, % at 10.7 µM; 0.14% of 360,000 active; AID 652163;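 active = mean inhibition of at least 70% across replicates, with every replicate also reaching that level; inconclusive = mean inhibition reaches 70% but some replicates fall short; inactive = mean inhibition below 70%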
Target sequence (P26447 whole entry, looked up): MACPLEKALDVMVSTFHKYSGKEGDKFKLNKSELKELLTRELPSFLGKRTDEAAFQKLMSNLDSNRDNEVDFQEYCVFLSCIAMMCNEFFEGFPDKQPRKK
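Material: S100A4 monomer protein / Buffer or medium: 50 mM HEPES pH 7.2, 10 mM CaCl2, 100 mM KCl / Times: 5 min incubation before reading / Benchmarks: neutral control DMSO, positive control TFP / Reagent: labelled myosin peptide probe, 5 nM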
rRNA inh HTS – inhibitors of bacterial rRNA selective over humanized ribosomes. GFP signal change (wild-type ribosome), % (test concentration not listed). AID 720706. E. coli WT GFP vs humanized-ribosome RFP mutants, fluorescence, 24 h; stronger effect = lower value; DMSO median 0, no signal -100. 1.6% of 350,000 active;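 active = significant combined selectivity score with lowered wild-type GFP, culture density cut under 30%, mutant RFP and density less affected; inactive = any of these conditions unmet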
AF4-AF9 inh – MLL-AF4/AF9 protein interaction inhibition; P42568; 0.47% of 350,000 active; inhibition, % at 10 µM; AID 651704; AlphaScreen, biotin-AF4 peptide binding to FLAG-AF9;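 active = every replicate reaching a set inhibition limit, whatever the replicate mean, cut at about 25% in these data; inconclusive = mean inhibition reaches that limit but some replicates miss it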;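 note: 0% = plate neutral control median and 100% = total signal loss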
Target sequence (P42568 whole entry, looked up): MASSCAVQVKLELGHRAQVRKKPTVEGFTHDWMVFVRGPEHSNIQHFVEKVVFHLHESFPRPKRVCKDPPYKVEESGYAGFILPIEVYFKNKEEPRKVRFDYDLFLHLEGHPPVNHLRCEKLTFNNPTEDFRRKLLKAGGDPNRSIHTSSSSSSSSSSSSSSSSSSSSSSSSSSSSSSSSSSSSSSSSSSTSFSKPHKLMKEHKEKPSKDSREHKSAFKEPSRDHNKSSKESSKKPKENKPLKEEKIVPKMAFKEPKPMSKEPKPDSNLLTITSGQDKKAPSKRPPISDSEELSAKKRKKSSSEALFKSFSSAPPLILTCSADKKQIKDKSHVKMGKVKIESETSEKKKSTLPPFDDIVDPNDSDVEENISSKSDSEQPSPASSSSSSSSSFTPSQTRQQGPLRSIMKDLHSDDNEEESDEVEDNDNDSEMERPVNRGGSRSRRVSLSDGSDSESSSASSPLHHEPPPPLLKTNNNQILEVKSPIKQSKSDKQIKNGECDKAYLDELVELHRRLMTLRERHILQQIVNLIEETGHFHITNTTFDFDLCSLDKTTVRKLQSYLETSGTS
PfHsp90 set2 – growth inhibition of yeast expressing Plasmodium Hsp90 | S. cerevisiae expressing PfHsp90, BacTiter-Glo ATP, 48 h; yeast lacking PDR1 and PDR3 efflux regulators | inhibition, % at 9.4 µM | 0.32% of 310,000 active | AID 504621;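 active = every replicate shows inhibition above about 80%, whatever the replicate mean, limit read from the data; inconclusive = mean inhibition reaches the set limit but some replicate falls short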;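 note: 0% = DMSO neutral controls and 100% = 20 µM radicicol positive controls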
Cneo AK release – causes C. neoformans cell lysis | adenylate kinase release luminescence, 4 h; normalised: neutral wells 0, clomiphene wells 100 | AID 651654 | 0.2% of 360,000 active | lysis activity, % at 15 µM;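 active = mean lysis activity across replicates of at least 80%, whatever share of replicates individually reach that level; inactive = mean lysis activity below 80%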
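Schedule: static 4 h at 37 °C with compound, 1 h detection; system: C. neoformans cells; benchmarks: Clomiphene as positive control; buffer or medium: fresh YPD medium; measure: luminescence rise reflecting yeast cell lysis; measured by: luminescent adenylate kinase detection reagent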
DENV2 CPE – DENV2-induced cell death inhibition; 1.7% of 350,000 active; DENV2-infected cells, cytopathic effect rescue, plate reader; CPE inhibition, % at 9.99 µM; in the data active = CPE inhibition above about 20%, passing the limit was not always enough; inconclusive = no clear call, values can overlap the other calls; tested in BHK-21 cells;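 note: 0% = median of neutral control wells and 100% = median of positive control wells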
Active calls of the source: *; u = inconclusive; x = no result given.

SMILES | S100A4 inh HTS | rRNA inh HTS | AF4-AF9 inh | PfHsp90 set2 | Cneo AK release | DENV2 CPE
COc1cccc(NC(=O)N(C)C[C@H]2Oc3cc(C#Cc4ccc(F)cc4)ccc3S(=O)(=O)N([C@H](C)CO)C[C@@H]2C)c1 | 24.0 | -0.6 | -11.8 | x | -1.3 | 1.9
C[C@H](NC(=O)C[C@@H]1C[C@H]2c3cc(NC(=O)C4CCOCC4)ccc3O[C@H]2[C@@H](CO)O1)c1ccccc1 | -7.1 | 8.6 | 2.9 | x | 44.5 | u
Cc1ccc(S(=O)(=O)N(C)C[C@H]2OCCCC[C@H](C)Oc3ccc(NC(=O)Nc4ccccc4)cc3C(=O)N([C@@H](C)CO)C[C@@H]2C)cc1 | -1.7 | -0.7 | 2.9 | x | 1.8 | -2.1
CCC(=O)N1[C@H](C#N)[C@H](c2ccccc2-c2cccc(C)c2)[C@H]1CO | 0.9 | 1.5 | -0.8 | x | x | -1.5
C[C@@H]1CCCCO[C@@H](CN(C)S(=O)(=O)c2ccc(Cl)cc2)[C@@H](C)CN([C@@H](C)CO)C(=O)c2cc(NC(=O)Nc3ccc(F)cc3)ccc2O1 | 0.1 | 1.1 | -2.7 | x | -6.1 | 28.8*
CCC(=O)N1C[C@H](C)[C@H](OC)CN(C)C(=O)c2cc(NC(=O)NC3CCCC3)ccc2OC[C@@H]1C | -5.7 | 4.7 | -0.1 | x | x | 38.9*
CC(C)=CC(=O)OCc1cc([N+](=O)[O-])cc2c1OCOC2 | -5.6 | -15.8* | -0.8 | x | x | 0.0
Cc1c(O)ccc(/C(Cc2ccc3ccccc3n2)=N\N)c1O | -5.8 | -25.3* | x | -15.0 | x | 2.1
Cc1cc(C(=O)CSc2ncnc3ccccc23)c(C)n1C1CC1 | 2.8 | 10.2 | -1.9 | x | 0.6 | 28.0*
CC(C)C[C@H](NC(=O)OC(C)(C)C)C(=O)NCC1CCC(C(=O)N[C@@H](Cc2ccccc2)C(=O)O)CC1 (some centres not stated) | -14.2 | 5.7 | -0.2 | 14.5 | 1.6 | -1.9
CC(C)NC(=O)Nc1ccc2c(c1)C(=O)N([C@@H](C)CO)C[C@H](C)[C@H](CN(C)Cc1ccc(C(=O)O)cc1)OCCCC[C@@H](C)O2 | 2.4 | 1.4 | -5.9 | x | 0.5 | 25.2*
COc1ccc2c3c([nH]c2c1)[C@@H](CO)N(C(=O)Nc1c(C)noc1C)CC31CCN(CC2CCCCC2)CC1 | x | -0.8 | x | x | x | x
COc1ccc(-c2ccc([C@H]3[C@@H](CO)N4CCCCN(C(=O)NC(C)C)C[C@H]34)cc2)cc1 | 1.3 | 0.4 | 3.5 | x | 1.3 | 30.9*
C[C@@H]1CN([C@@H](C)CO)C(=O)c2cc(C3=CCCCC3)cnc2O[C@@H]1CN(C)Cc1cccnc1 | -0.1 | 3.5 | -1.7 | x | -0.9 | 20.2*
COc1ccc(S(=O)(=O)N(C)C[C@@H]2Oc3ccc(NS(=O)(=O)c4ccc(C)cc4)cc3CC(=O)N([C@@H](C)CO)C[C@H]2C)cc1 | x | -4.5 | x | x | -3.5 | -6.0
O=C(Nc1ccc2ccccc2c1)[C@@H]1C[C@H]1[C@@H](NP(=O)(c1ccccc1)c1ccccc1)c1ccccc1 | 0.2 | 11.5 | -1.4 | -22.3 | 0.5 | 40.3*
C[C@@H]1CCCCO[C@@H](CN(C)Cc2ccc(C(F)(F)F)cc2)[C@@H](C)CN([C@@H](C)CO)C(=O)c2cc(NS(=O)(=O)c3ccc(Cl)cc3)ccc2O1 | -1.2 | 3.7 | -1.6 | x | 0.6 | 3.2
C[C@@H]1CN([C@@H](C)CO)C(=O)c2cc(NC(=O)CCC(F)(F)F)ccc2O[C@@H]1CN(C)Cc1ccc2c(c1)OCO2 | 5.7 | 3.2 | -0.5 | x | -0.2 | 29.1*
COC(=O)c1ccc([C@H]2CC(=O)O2)cc1 | -6.1 | 14.6 | -0.2 | 23.3 | 0.3 | 76.0*
CN1C(=O)c2cc(NC(=O)c3ccc4c(c3)OCO4)ccc2OC[C@@H]2O[C@@H](CC(=O)O)CC[C@H]21 | -10.9 | 3.5 | -1.7 | x | 0.4 | -2.2
CCOC(=O)c1sc2ncc([N+](=O)[O-])cc2c1N | -8.3 | -36.2* | 0.4 | 2.7 | x | -5.2
CC(C)NC(=O)N(C)C[C@H]1Oc2c(NC(=O)C3CC3)cccc2C(=O)N([C@H](C)CO)C[C@H]1C | -14.7 | 0.5 | -1.4 | x | 1.7 | 42.2*
COc1ccc(S(=O)(=O)Nc2cccc3c2O[C@@H](CN(C)S(=O)(=O)c2c(C)noc2C)[C@H](C)CN([C@H](C)CO)C3=O)cc1 | 0.0 | -1.6 | -0.9 | x | -0.2 | -1.9
CCCCn1nc(C(=O)Nc2ccc3c(c2)OCO3)c2ccccc2c1=O | -7.8 | -5.4 | 2.1 | x | -3.9 | 36.2*
O=C(Cc1csc(NC(=O)Nc2ccc(Cl)cc2)n1)NCc1cccnc1 | -3.6 | -31.8* | -0.2 | 5.1 | -5.1 | 14.7
SMILES | S100A4 inh HTS | rRNA inh HTS | AF4-AF9 inh | PfHsp90 set2 | Cneo AK release | DENV2 CPE
COc1ccccc1C(c1c(N)n(C)c(=O)n(C)c1=O)C(C)[N+](=O)[O-] (configuration not stated) | 0.5 | 13.0 | -0.4 | x | 0.0 | -5.4
CCCCCCCCCCOC(=O)Cn1c(COc2ccc(Cl)cc2)[n+](C)c2ccccc21 | -18.5 | -34.0 | 42.3* | 106.1* | 15.2 | -5.3
C[C@@H]1CN([C@H](C)CO)C(=O)c2cc(-c3cccc(C#N)c3)cnc2O[C@@H]1CN(C)C(=O)C1CC1 | -0.4 | -1.3 | -0.7 | x | 61.4 | -2.3
C[C@H](NC(=O)c1nc[nH]c1C(=O)N1CCN(C(=O)OC(C)(C)C)CC1)C(=O)OCc1ccccc1 | 0.0 | -1.1 | -1.1 | 0.6 | 1.5 | u
C[C@H]1CCCCO[C@H](CN(C)C(=O)Nc2cccc3ccccc23)[C@@H](C)CN([C@@H](C)CO)C(=O)c2cc(NS(=O)(=O)c3ccc(Cl)cc3)ccc2O1 | 40.9 | -1.0 | -5.5 | x | 6.2 | 44.4*
O=C(C[C@H]1C=C[C@H](NC(=O)Nc2cc(F)ccc2F)[C@H](CO)O1)Nc1ccc(-c2ccccc2)cc1 | 1.8 | -5.4 | -2.1 | x | 1.1 | -1.3
COc1ccc2c3c(ccc2c1)C(=O)/C(=C/O)CC3 | -1.5 | -24.5 | -6.9 | 106.6* | x | -0.1
Nc1[nH]c(C(=O)c2ccccc2)c(-c2ccc([N+](=O)[O-])cc2)c1C(=O)NCCc1c[nH]c2ccccc12 | -4.2 | -21.5 | 2.9 | x | x | -0.9
COc1ccc(NC(=O)N[C@H]2CC[C@H](CC(=O)NC3CCCCC3)O[C@H]2CO)cc1 | 11.0 | -2.5 | -2.9 | x | 47.2 | -6.1
COc1cc(OC)cc(-c2oc(=O)c3cc(OC)c(OC)cc3c2C#CCCO)c1 | -3.0 | -2.9 | x | -13.2 | -8.7 | 29.9*
COc1ccc(CNC(=O)COC(=O)CCOc2ccccc2)cc1 | x | x | x | -36.5 | x | x
COc1ccc(S(=O)(=O)Nc2cccc3c2O[C@@H](CN(C)Cc2ccc(C(=O)Nc4ccccc4N)cc2)[C@@H](C)CN([C@@H](C)CO)C3=O)cc1 | -30.8 | 1.1 | 1.8 | x | 2.6 | -4.8
COC(=O)CCN(Cc1ccccc1)S(=O)(=O)c1ccccc1Br | -2.8 | -9.1 | -4.1 | 18.3 | 1.0 | 1.6
Cc1onc(-c2ccccc2)c1C(=O)N/N=C/c1c(F)cccc1Cl | 1.9 | 1.2 | 2.7 | -16.0 | -0.9 | 79.3*
